These results are taken from the array DNA melting data of Ke et al. (doi:10.1101/2024.01.08.574731).

Data set [1] is described as follows: folding enthalpy; higher = less favourable; fluorescence melt of hairpins on a sequencing array, two-state fit. The note with it: sodium 0.088 M. Summed up: (§1)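 Cy3 fluorescence of library hairpins on a sequenced MiSeq flow cell, with annealed Cy3 and quencher oligos, was imaged in 50 mM Na-HEPES pH 8.0, 25 mM NaCl in 2.5 °C steps up to 60 °C. Signals were normalised to pre-quench Cy3 and to control variants. Melting temperature and folding enthalpy came from bootstrapped two-state fits, inverse-variance combined over four replicates. Fitted temperatures were raised by 9.35 °C to match UV melts.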

Data set [2] can be described thus: melting temperature; fluorescence melt of hairpins on a sequencing array, two-state fit, raised by 9.35 °C to match UV melts. The note with it: sodium 0.088 M. Summed up: as §1

Regarding GCGCGCGGAAACGCACGC (((.(((....))).))), the folding enthalpy in data set [1] is -32.6 kcal/mol. Further, in data set [2], the Tm stood at 67.8 °C.
On to GCGCGCGGAAACGCGCAC (.(((((....))))).), for which the folding enthalpy in data set [1] is -7.45 kcal/mol. The Tm in data set [2] worked out at 65.3 °C.
With GCGCGGCGAAAGCCCTGC ((..(((....)))..)), in data set [1], the folding enthalpy is -13.5 kcal/mol. Moreover, the Tm in data set [2] was determined as 50.1 °C.
In the same order, the values of GCGCGGCGAAAGCCTAGC ((..(((....)))..)) are -26.9 kcal/mol and 61.1 °C.
In the same order, the values of GCGCGGCGAAAGCGTCGC (((..((....))..))) are -19.8 kcal/mol and 63.2 °C.
Take GCGCGGCGAAAGCTACGC (((..((....))..))): in data set [1], the folding enthalpy is -19.8 kcal/mol. For the same sequence, the Tm in data set [2] stood at 64.1 °C.
For GCGCGGCGAAAGCTCCGC (((..((....))..))), in data set [1], the folding enthalpy is -20.3 kcal/mol. The Tm in data set [2] is 58.3 °C.
In the same order, the values of GCGCGTCCGAAAGGACGC (((..(((....)))))) are -5.6 kcal/mol and 67.3 °C.
In the same order, the values of GCGCGTGGAAACGTGCGC ((((..(....)..)))) are -40.5 kcal/mol and 64.7 °C.
In the same order, the values of GCGCTAACGAAAGTTCGC (((..(((....)))))) are -21.8 kcal/mol and 45.4 °C.
Take GCGCTACGAAAGTATCGC (((.(((....))).))): in data set [1], the folding enthalpy is -42.1 kcal/mol. In addition, the Tm in data set [2] amounted to 53.9 °C.
For the sequence GCGCTCCGAAAGGACGC (((.(((....)))))), the folding enthalpy in data set [1] was -33.6 kcal/mol. Besides, the Tm in data set [2] worked out at 60 °C.
The corresponding values for GCGCTCGAAAGAGGCGC ((((((....))).))) are -29.2 kcal/mol and 67.4 °C.
The corresponding values for GCGCTCGAAAGAGGTCGC ((((((....)))..))) are -25.2 kcal/mol and 47.9 °C.
In the same order, the values of GCGCTGCGAAAGCACAGC ((..(((....)))..)) are -17.6 kcal/mol and 49.9 °C.
For the sequence GCGCTGCGAAAGCATCGC (((.(((....))).))), the folding enthalpy in data set [1] is -60.2 kcal/mol. The Tm in data set [2] stood at 58.6 °C.
The corresponding values for GCGCTGCGAAAGCTCCGC (((..((....))..))) are -20.5 kcal/mol and 49.4 °C.
As for GCGCTGCGAAAGCTGGGC ((.(.((....)).).)), the folding enthalpy in data set [1] is -24.4 kcal/mol. For the same sequence, in data set [2], the Tm amounted to 62.4 °C.
In the same order, the values of GCGCTGCGAAAGCTGTGC ((.(.((....)).).)) are -34.4 kcal/mol and 59.5 °C.
Regarding GCGCTGGGAAACCGGTGC ((.(.((....)).).)), in data set [1], the folding enthalpy was -42.6 kcal/mol. Moreover, the Tm in data set [2] came out at 51.5 °C.
The corresponding values for GCGCTTCGAAAGAAACGC (((.(((....))).))) are -38.8 kcal/mol and 54.5 °C.
The corresponding values for GCGCTTGGAAACAAGTGC ((.((((....)))).)) are -50.5 kcal/mol and 56.9 °C.
Consider GCGCTTGGAAACGAGCGC (((((.(....).))))), for which the folding enthalpy in data set [1] is -52.1 kcal/mol. Besides, in data set [2], the Tm was found to be 63.8 °C.
As to GCGCTTGGAAACGAGTGC ((.((.(....).)).)), in data set [1], the folding enthalpy is -32.8 kcal/mol. Also, the Tm in data set [2] is 46.1 °C.
In the same order, the values of GCGCTTTCGAAAGAACGC (((..(((....)))))) are -34.8 kcal/mol and 40.1 °C.
In the same order, the values of GCGGAACACCGC ((((....)))) are -23.2 kcal/mol and 54.6 °C.
Turning to GCGGAACTCCGC ((((....)))), the folding enthalpy in data set [1] is -25.7 kcal/mol. The Tm in data set [2] turned out to be 54.9 °C.
The corresponding values for GCGGAAGGAAACCTCCGC (((((.(....).))))) are -33.2 kcal/mol and 54.1 °C.
For GCGGAAGGAAACTCCCGC ((((.((....)).)))), the folding enthalpy in data set [1] is -36.2 kcal/mol. The Tm in data set [2] was 50 °C.
As to GCGGAAGGAAACTTCTGC ((.((((....)))).)), the folding enthalpy in data set [1] is -44.6 kcal/mol. Further, the Tm in data set [2] was found to be 51.4 °C.
The corresponding values for GCGGACGAAAGTCACCGC ((((((....)))..))) are -29.5 kcal/mol and 51.5 °C.
Take GCGGACGAAAGTCCTCGC ((((((....)))..))): in data set [1], the folding enthalpy was -14.4 kcal/mol. Moreover, in data set [2], the Tm is 51.2 °C.
As for GCGGACGAAAGTCTCCGC ((((((....)))..))), the folding enthalpy in data set [1] is -25.7 kcal/mol. In addition, in data set [2], the Tm is 51.3 °C.
Take GCGGACGGAAACGCCCAC (.((.((....)).)).): the folding enthalpy in data set [1] is -18.9 kcal/mol. In addition, the Tm in data set [2] was 36.6 °C.
The corresponding values for GCGGAGACGAAAGTCCGC (((..(((....)))))) are -32 kcal/mol and 58.5 °C.
On to GCGGAGAGCCGC ((((....)))), for which the folding enthalpy in data set [1] was -17.4 kcal/mol. In addition, in data set [2], the Tm turned out to be 54.4 °C.
In the same order, the values of GCGGAGCGAAAGCTAAGC ((..(((....)))..)) are -12.8 kcal/mol and 54 °C.
Take GCGGAGCGAAAGCTATGC ((..(((....)))..)): in data set [1], the folding enthalpy is -16.5 kcal/mol. In data set [2], the Tm came to 44.5 °C.
GCGGAGCGAAAGCTTCGC (((.(((....))).))): in data set [1], the folding enthalpy is -31.2 kcal/mol. In data set [2], the Tm was 68.6 °C.
In the same order, the values of GCGGAGCGAAAGCTTGGC ((..(((....)))..)) are -13.5 kcal/mol and 39.4 °C.
GCGGAGCTCCGC ((((....)))): the folding enthalpy in data set [1] is -20.9 kcal/mol. The Tm in data set [2] was 55.2 °C.
In the case of GCGGAGTACCGC ((((....)))), in data set [1], the folding enthalpy is -24.2 kcal/mol. Also, the Tm in data set [2] was determined as 55.9 °C.
In the same order, the values of GCGGATCGCCGC ((((....)))) are -19.9 kcal/mol and 55.6 °C.
The corresponding values for GCGGATGCCGC ((((...)))) are -10.5 kcal/mol and 58.8 °C.
The corresponding values for GCGGATGGAAACACCCGC ((((.((....)).)))) are -42.9 kcal/mol and 53 °C.
Take GCGGATGGAAACATTCGC (((.(((....))).))): the folding enthalpy in data set [1] is -43.5 kcal/mol. Further, in data set [2], the Tm was 55.1 °C.
With GCGGATTCGAAAGAACGC (((..(((....)))))), in data set [1], the folding enthalpy is -27.2 kcal/mol. Further, the Tm in data set [2] worked out at 45.1 °C.
Regarding GCGGATTGCCGC ((((....)))), in data set [1], the folding enthalpy is -11.3 kcal/mol. Also, the Tm in data set [2] was determined as 53.7 °C.
The corresponding values for GCGGCAAGCCGC ((((....)))) are -28.3 kcal/mol and 68.1 °C.
In the same order, the values of GCGGCAGGAAACTACCGC ((((.((....)).)))) are -41.2 kcal/mol and 53.1 °C.
With GCGGCAGGAAACTGTCGC (((.(((....))).))), the folding enthalpy in data set [1] was -38.1 kcal/mol. In data set [2], the Tm worked out at 67.3 °C.
The corresponding values for GCGGCCCCCCGC ((((....)))) are -23.8 kcal/mol and 55 °C.
The corresponding values for GCGGCCGGAAACGACCGC ((((.((....)).)))) are -34.9 kcal/mol and 67.2 °C.
On to GCGGCCTCCGC ((((...)))), for which the folding enthalpy in data set [1] was -17.7 kcal/mol. For the same sequence, the Tm in data set [2] was 61.8 °C.
Regarding GCGGCCTCGAAAGAGCGC (((..(((....)))))), the folding enthalpy in data set [1] was -25.6 kcal/mol. In addition, the Tm in data set [2] was found to be 52.7 °C.
GCGGCGACGAAAGTCCGC (((..(((....)))))): in data set [1], the folding enthalpy was -17.8 kcal/mol. Further, the Tm in data set [2] was found to be 55.6 °C.
